What was measured:
[1] = Cytotoxicity against human gingival fibroblast at up to 50 uM after 24 hrs by MTT assay
Method in brief: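 Normal human gingival fibroblasts exposed to a range of concentrations for 24 h, with 50 the highest tested. DMSO vehicle control. Viability read by MTT formazan absorbance and compared with control for statistical significance.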

[2] = Induction of apoptosis in human OC2 cells assessed as early apoptotic cells at 25 uM after 3 hrs by Annexin V-FITC and propidium iodide staining (reference value: 0.67%); format: functional
OC2 [3] = experiment: Induction of apoptosis in human OC2 cells assessed as caspase 3 activity at 50 uM by flow cytometry; format: functional, cell-based; details: TDE = time-dependent effect
Method in brief: (§1)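 OC-2 or OEC-M1 OSCC cells exposed to 50 µM for 3 h, 6 h and 9 h to follow caspase-3 activity over time. Activity read by flow cytometry with a specific peptide substrate.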

[4] = Induction of apoptosis in human OC2 cells assessed as late apoptotic cells at 25 uM after 3 hrs by Annexin V-FITC and propidium iodide staining (reference value: 1.92%); format: functional
OECM1 [5] = experiment: Induction of apoptosis in human OECM1 cells assessed as decrease of Bcl-xL protein expression after 6 hrs by Western blotting; format: functional, cell-based
Method in brief: (§2)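 OEC-M1 cells exposed to 10, 25 or 50 µM or DMSO for 6 h. Equal amounts of total lysate immunoblotted for Bcl-2, Bcl-xL, Bax and PARP (116-kDa full-length, 85-kDa cleaved), with β-actin as loading control. Bands quantified as fold of vehicle control after β-actin normalization.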

OECM1 [6] = experiment: Induction of apoptosis in human OECM1 cells assessed as PARP cleavage after 6 hrs by Western blotting; format: functional, cell-based; method in brief: as §2
OECM1 [7] = experiment: (§3) Cytotoxicity against human OECM1 cells after 24 hrs by MTT assay; format: functional, cell-based
Method in brief: (§4)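 Human oral squamous carcinoma lines, from primary tumours of adult male Taiwanese betel quid chewers, exposed to a range of concentrations for 24 h. DMSO control. Viable cells read by MTT reduction to formazan (absorbance). IC50 is the concentration giving a 50% fall in absorbance relative to control.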

[8] = as §3; format: functional, cell-based; details: OECM1, 24 h; method in brief: as §4
[9] = Induction of apoptosis in human OECM1 cells assessed as cytoplasmic histone-associated DNA fragmentation at 50 uM after 4 hrs by TUNEL assay (reference value: 8.15%); format: functional
Method in brief: (§5)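 After 4 h exposure to 25 or 50 µM or DMSO vehicle, OC-2 and OEC-M1 oral cancer cells were scored for DNA fragmentation by TUNEL labeling with flow cytometry, as % of cells. Mean ± SD of three determinations.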

[10] = Induction of apoptosis in human OC2 cells assessed as cytoplasmic histone-associated DNA fragmentation at 25 uM after 4 hrs by TUNEL assay (reference value: 28.6%); format: functional; method in brief: as §5
[11] = Induction of apoptosis in human OECM1 cells assessed as early apoptotic cells at 50 uM after 3 hrs by Annexin V-FITC and propidium iodide staining (reference value: 0.69%); format: functional
[12] = Induction of apoptosis in human OC2 cells assessed as cytoplasmic histone-associated DNA fragmentation at 50 uM after 4 hrs by TUNEL assay (reference value: 28.6%); format: functional; method in brief: as §5
[13] = Induction of apoptosis in human OECM1 cells assessed as caspase 3 activity at 50 uM after 3 hrs by flow cytometry (reference value: 52.34%); format: functional
[14] = Induction of apoptosis in human OC2 cells assessed as early apoptotic cells at 50 uM after 3 hrs by Annexin V-FITC and propidium iodide staining (reference value: 0.67%); format: functional
[15] = Induction of apoptosis in human OECM1 cells assessed as early apoptotic cells at 25 uM after 3 hrs by Annexin V-FITC and propidium iodide staining (reference value: 0.69%); format: functional
[16] = (§6) Cytotoxicity against human OC2 cells after 24 hrs by MTT assay; format: functional, cell-based; details: OC2, 24 h; method in brief: as §4
OC2 [17] = experiment: as §6; format: functional, cell-based; method in brief: as §4
[18] = Induction of apoptosis in human OECM1 cells assessed as late apoptotic cells at 50 uM after 3 hrs by Annexin V-FITC and propidium iodide staining (reference value: 5.18%); format: functional
[19] = Induction of apoptosis in human OC2 cells assessed as late apoptotic cells at 50 uM after 3 hrs by Annexin V-FITC and propidium iodide staining (reference value: 1.92%); format: functional
[20] = Induction of apoptosis in human OECM1 cells assessed as caspase 3 activity at 25 uM after 3 hrs by flow cytometry (reference value: 52.34%); format: functional
OECM1 [21] = experiment: Induction of apoptosis in human OECM1 cells assessed as increase of Bax protein expression after 6 hrs by Western blotting; format: functional, cell-based; method in brief: as §2
[22] = Induction of apoptosis in human OC2 cells assessed as caspase 3 activity at 25 uM after 3 hrs by flow cytometry (reference value: 48.99%); format: functional
[23] = Induction of apoptosis in human OC2 cells assessed as caspase 3 activity at 50 uM after 3 hrs by flow cytometry (reference value: 48.99%); format: functional
OECM1 [24] = experiment: Induction of apoptosis in human OECM1 cells assessed as decrease of Bcl-2 protein expression after 6 hrs by Western blotting; format: functional, cell-based; method in brief: as §2
OECM1 [25] = experiment: Induction of apoptosis in human OECM1 cells assessed as caspase 3 activity at 50 uM by flow cytometry; format: functional, cell-based; details: TDE = time-dependent effect; method in brief: as §1
[26] = Induction of apoptosis in human OECM1 cells assessed as cytoplasmic histone-associated DNA fragmentation at 25 uM after 4 hrs by TUNEL assay (reference value: 8.15%); format: functional; method in brief: as §5
[27] = Induction of apoptosis in human OECM1 cells assessed as late apoptotic cells at 25 uM after 3 hrs by Annexin V-FITC and propidium iodide staining (reference value: 5.18%); format: functional

C=C(CC[C@@H](C)[C@H]1CC[C@H]2C3=C(C(=O)C[C@]12C)[C@@]1(C)CCC(=O)[C@@H](C)[C@@H]1CC3)C(C)C(=O)OC (some centres not stated) [METHYLANTCINATE A]
Activity [1]: Non-toxic | Activity [2]: 15.35% | Activity (OC2 [3]): tde | Activity [4]: 13.2% | Activity (OECM1 [5]): Dose-dependent effect | Activity (OECM1 [6]): Dose-dependent effect | Activity (OECM1 [7]): Dose-dependent effect | IC50 [8]: 24.5 µM | Activity [9]: 57.8% | Activity [10]: 41.07% | Activity [11]: 62.33% | Activity [12]: 52.55% | Activity [13]: 87.07% | Activity [14]: 9.09% | Activity [15]: 59.73% | IC50 [16]: 37.4 µM | Activity (OC2 [17]): Dose-dependent effect | Activity [18]: 27.71% | Activity [19]: 14.3% | Activity [20]: 66.86% | Activity (OECM1 [21]): Dose-dependent effect | Activity [22]: 59.19% | Activity [23]: 69.06% | Activity (OECM1 [24]): Dose-dependent effect | Activity (OECM1 [25]): tde | Activity [26]: 56.5% | Activity [27]: 23.63%

Source: ChEMBL document CHEMBL1255182, “Methylantcinate A induces tumor specific growth inhibition in oral cancer cells via Bax-mediated mitochondrial apoptotic pathway” (Bioorg Med Chem Lett, 2010)
